PAFAH1B2 inh: inhibitors of human PAFAH1B2; P68402; recombinant PAFAH1B2, FP-rhodamine activity probe, fluorescence polarization; inhibition, % at 3.39 µM; 340,000 tested, 1.2% active; AID 492953;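 active = inhibition above the mean of all tested compounds plus 3 SD, cut at about 24% in these data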
PREPL inhibitor: human PREPL enzyme inhibition | recombinant PREPL, fluorescence polarization activity-based probe | 320,000 tested, 0.68% active | inhibition, % at 5.96 µM | Q4J6C6; in the data active = inhibition above about 43%
Target sequence (Q4J6C6 whole entry, looked up): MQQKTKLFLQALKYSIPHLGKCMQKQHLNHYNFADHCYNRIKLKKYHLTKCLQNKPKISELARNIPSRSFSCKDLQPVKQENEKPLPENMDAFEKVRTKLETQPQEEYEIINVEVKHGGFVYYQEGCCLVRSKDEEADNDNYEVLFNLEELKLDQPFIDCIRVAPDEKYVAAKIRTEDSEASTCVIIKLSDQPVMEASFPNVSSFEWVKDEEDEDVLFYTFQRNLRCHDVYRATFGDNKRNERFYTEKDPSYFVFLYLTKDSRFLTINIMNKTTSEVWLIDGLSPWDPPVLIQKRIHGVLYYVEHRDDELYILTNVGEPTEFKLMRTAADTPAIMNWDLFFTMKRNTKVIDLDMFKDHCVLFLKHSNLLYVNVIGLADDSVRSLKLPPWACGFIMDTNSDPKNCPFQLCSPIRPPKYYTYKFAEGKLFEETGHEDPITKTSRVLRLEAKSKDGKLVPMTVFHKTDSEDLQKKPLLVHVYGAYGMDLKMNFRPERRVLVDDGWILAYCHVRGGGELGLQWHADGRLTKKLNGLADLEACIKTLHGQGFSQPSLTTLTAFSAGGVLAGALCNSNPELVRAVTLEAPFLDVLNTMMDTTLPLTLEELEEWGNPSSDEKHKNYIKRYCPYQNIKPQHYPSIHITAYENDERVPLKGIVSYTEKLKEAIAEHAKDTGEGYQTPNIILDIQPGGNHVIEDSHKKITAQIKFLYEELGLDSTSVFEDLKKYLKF
PAFAH1B3 FP inh: inhibitors of human PAFAH1B3. Q15102. recombinant PAFAH1B3, FP-rhodamine probe, fluorescence polarization. inhibition, % at 3.39 µM. 340,000 tested, 0.28% active. AID 492972;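 active = inhibition above the screen-wide average of all tested compounds plus 3 SD, cut at about 25% in these data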
PAFAH2 FP inh: PAFAH2 (human) inhibition; 340,000 tested, 0.99% active; Q99487; inhibition, % at 3.39 µM; recombinant PAFAH2, FP-rhodamine activity probe, fluorescence polarization;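 active = inhibition above the mean over all tested compounds plus 3 SD, cut at about 30% in these data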;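 also: inhibitors block probe labeling of enzyme so polarization drops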
pPAFAH inh: inhibitors of human plasma PAF acetylhydrolase (pPAFAH); Q13093; recombinant pPAFAH, FP-rhodamine probe fluorescence polarization; inhibition, % at 3.39 µM; 330,000 tested, 1.5% active;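 active = inhibition above the mean inhibition across the screen plus 3 SD, cut at about 25% in these data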;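 also: inhibitors block binding of the rhodamine activity-based probe so polarization drops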
Apaf-1 inh: blocks human Apaf-1 apoptosome activity; O14727; reconstituted apoptosome caspase-3 activity, DEVD-Rh110 fluorescence; inhibition, % at 20 µM; 330,000 tested, 0.71% active; AID 489030; active = inhibition of at least 40% at 20 µM
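Material: reconstituted apoptosome with Apaf-1, cytochrome c, caspase-9, procaspase-3, dATP. Technique: Rh110 fluorescence intensity. Buffer or medium: pH 7.5 Hepes buffer with CHAPS, BSA, DTT. Times: 30 min plus 50 min, RT.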
pPAFAH FP conf: confirmation of human plasma PAF acetylhydrolase (pPAFAH) inhibitors. inhibition, % at 3.39 µM. 2,300 tested, 72% active. recombinant pPAFAH, FP-Rh probe fluorescence polarization. shares compounds with pPAFAH inh;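 active = mean inhibition of the triplicate above the hit cutoff set for the earlier primary screen, cut at about 25% in these data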
Of the large screens only hits and unclear results are named; the others gave an inactive call (follow-up assays come after a bar, where shown). This is a sample that favours compounds with a hit; in the whole collection about 3.5% have one here.

CC(=O)Nc1cccc(NC(=O)CSc2ncc(C(=O)Nc3ccccc3)c(=O)n2C)c1	none
CC(C)(C)c1ccc(O)c(N=Cc2cc3c(cc2[N+](=O)[O-])OCO3)c1	pPAFAH inh 41 | pPAFAH FP conf inactive
O=C(N/N=C/c1ccc(-c2ccc(S(=O)(=O)Nc3ncccn3)cc2)o1)c1cc2ccccc2cc1O	PAFAH1B2 inh 25, PAFAH1B3 FP inh 35, PAFAH2 FP inh 34, pPAFAH inh 78 | pPAFAH FP conf 76
COc1ccc(N2CCN(C(=O)c3ccc(CS(=O)Cc4ccc(Cl)cc4)o3)CC2)cc1 (centres undefined)	pPAFAH inh 36 | pPAFAH FP conf 28
Cc1ccccc1NC(=O)CSc1nnc(-c2ccco2)c(-c2ccco2)n1	pPAFAH inh 45 | pPAFAH FP conf inactive
Cc1nn(-c2ccccc2)c(C)c1/C=C/C(=O)OC(C)C(=O)Nc1ncc(Cl)cc1Cl (centres undefined)	none
Cc1cccc(C)c1-n1cccc1/C=C1\SC(=S)N(c2cccc(C(=O)O)c2)C1=O	pPAFAH inh 50 | pPAFAH FP conf 51
CCCC(=O)Nc1cc(OC)c(NC(=S)Nc2ccc(CC)cc2)cc1OC	none (no result: PREPL inhibitor, pPAFAH inh, Apaf-1 inh)
O=C(O)CN1C(=O)/C(=C\c2cc(Br)ccc2OCc2ccccc2Cl)SC1=S	pPAFAH inh 45 | pPAFAH FP conf 75
CC1CCC/C(=C\Nc2ccc(O)cc2)C1=O (centres undefined)	pPAFAH inh 35 | pPAFAH FP conf inactive
O=C(Nc1ccc(S(=O)(=O)Nc2nccs2)cc1)c1ccc(=O)[nH]c1	PAFAH1B3 FP inh 30, pPAFAH inh 39 | pPAFAH FP conf inactive
CCc1ccc(NS(=O)(=O)c2ccc3c(c2)oc(=O)n3C)cc1	pPAFAH inh 58 | pPAFAH FP conf 47
N[C@@H](Cc1ccccc1)C(=O)N1CCC(C(=O)N[C@@H](CCC(=O)O)C(=O)O)CC1	none
CCOc1ccccc1C1C(C#N)=C(N)Oc2cc(N)ccc21 (centres undefined)	pPAFAH inh 41 | pPAFAH FP conf inactive
ClC(Cl)(Cl)c1nc2ccccc2n2nncc12	none
COc1ccc(CNC(=O)COC(=O)CCCOc2ccc(Cl)cc2Cl)cc1	pPAFAH inh 35 | pPAFAH FP conf inactive
Cn1c(=O)c2c(ncn2CCC(=O)N/N=C/c2ccncc2)n(C)c1=O	none
Cc1ccc(NC(=O)CNC(=O)c2ccc(C)o2)cc1	none
O=C(C1CCN(S(=O)(=O)c2ccc(Cl)cc2)CC1)N1CCN(c2ccccn2)CC1	none
O=C(Nc1nc2ccsc2c(=O)s1)C1CCC1	pPAFAH inh 36 (no result: PAFAH1B2 inh, PAFAH1B3 FP inh, PAFAH2 FP inh) | pPAFAH FP conf inactive
CC(C)=CCC/C(C)=C/CNC(=O)C[C@H]1C[C@H](C(=O)N(C(C)C)C(C)C)[C@@]2(C)c3[nH]c4cc(CCC(=O)N(C)C)ccc4c3CCN2C1=O	pPAFAH inh 68 (no result: PREPL inhibitor) | pPAFAH FP conf 59
Cc1ccccc1NC(=O)NCCCCc1ccccc1	none
O=S(=O)(Nc1ccc(N=Nc2ccccc2)cc1)c1ccccc1	pPAFAH inh 67 | pPAFAH FP conf 70
O=C(O)CN1C(=O)/C(=C\c2cc(Br)ccc2OCc2ccccc2F)SC1=S	PAFAH2 FP inh 31, pPAFAH inh 52 | pPAFAH FP conf 67
CCOC(=O)c1c(C)[nH]c(C(=O)OCC(=O)c2ccccc2)c1C	none
O=C(COC(=O)c1ccc[nH]c1=O)Nc1cc(S(=O)(=O)N2CCCCCC2)ccc1Cl	none (no result: PREPL inhibitor, pPAFAH inh)
CC1=NN(c2cccc(C(=O)O)c2)C(=O)/C1=C\C=C\c1ccco1	PAFAH2 FP inh 48, pPAFAH inh 45 | pPAFAH FP conf 32
O=C(O)CCC(=O)Nc1ccccc1C(=O)NCCc1ccccc1	none
COc1ccc(NC(=O)CSc2nc(=O)n(CCN3CCOCC3)c3c2CCCC3)c(OC)c1	none
COc1cccc(-c2cc(C(=O)N3CCN(S(=O)(=O)c4ccc(Br)cc4)CC3)[nH]n2)c1	none
CC1(C)OC(=O)C=C[C@]2(C)[C@H]3CC[C@@]4(C)[C@H](C(=O)O)OC(=O)[C@H]5O[C@]54[C@]3(C)C(=O)C[C@@H]12	none
Cc1ccc(-n2c(CCC(=O)O)ccc2-c2cccs2)cc1	pPAFAH inh 51 | pPAFAH FP conf inactive
CNc1ccc(Br)cc(C(=O)/C=C/c2ccc(Cl)cc2Cl)c1=O	PAFAH2 FP inh 30, pPAFAH inh 51 | pPAFAH FP conf 36
CC(C)=CCC/C(C)=C/CNC(=O)C[C@H]1C[C@H](C(=O)N2CCCCC2)[C@@]2(C)c3[nH]c4cc(-c5ccco5)ccc4c3CCN2C1=O	pPAFAH inh 41 (no result: PREPL inhibitor) | pPAFAH FP conf inactive
CCCN(Cc1nnc(-c2ccccc2Cl)o1)C(=O)COc1ccc(Cl)cc1	none
COC(=O)c1cc(Cl)c(N)cc1OC	none
Cc1nc(N)sc1N=Nc1ccccc1C(F)(F)F	pPAFAH inh 42 | pPAFAH FP conf 30
Cn1c(SCC(=O)NCC2CCCO2)nnc1-c1ccco1 (centres undefined)	none
COCCC(=O)N1CCC(Oc2ccc(C(=O)NCc3ncc(C)[nH]3)cc2)CC1	none
Cc1ccc(S(=O)(=O)NCCCN(C)C)cc1	none
N/C(=N/OC(=O)c1ccc(Cl)cc1)c1ncc([N+](=O)[O-])s1	none (no result: PAFAH1B2 inh, PAFAH1B3 FP inh, PAFAH2 FP inh)
CCNS(=O)(=O)c1ccc(NC(=O)Nc2ccccc2OC)cc1	none
CC(C)=CCC/C(C)=C/CNC(=O)C[C@H]1C[C@H](C(=O)N2CCOCC2)[C@@]2(CCC3CCCC3)c3[nH]c4cc(CCC(=O)N(C)C)ccc4c3CCN2C1=O	pPAFAH inh 39 (no result: PREPL inhibitor) | pPAFAH FP conf 27
O=C(CSc1ccc([N+](=O)[O-])cc1)c1ccccc1	none (no result: PREPL inhibitor, pPAFAH inh, Apaf-1 inh)
N#C/C(=C\c1coc2ccccc2c1=O)C(N)=S	none
CCCSC1=N/C(=C\C=C\c2ccco2)C(=O)S1	PAFAH2 FP inh 45, pPAFAH inh 45 | pPAFAH FP conf inactive
Brc1ccc2[nH]ncc2c1	none
Cc1ccc(C)n1/N=C1/NC(=O)CS1	PAFAH2 FP inh 39, pPAFAH inh 39 | pPAFAH FP conf inactive
COc1cc2c(cc1OC)C(c1ccccc1C)CC(=O)N2 (centres undefined)	pPAFAH inh 67 | pPAFAH FP conf inactive
CCOC(=O)Cc1cc(=O)n(-c2nc3ccccc3s2)[nH]1	PAFAH2 FP inh 31, pPAFAH inh 41 | pPAFAH FP conf inactive
CCc1cc(C(=O)OC)c(NC(=O)CC2SC(=NC)N(C)C2=O)s1 (centres undefined)	none
Cc1ccc(-c2csc3nc4c5ccccc5c(NCCCN5CCOCC5)nn4c(=O)c23)cc1	none (no result: PAFAH1B2 inh, PAFAH1B3 FP inh, PAFAH2 FP inh)
COc1ccc(-c2coc3cc(OC(=O)N4CCOCC4)ccc3c2=O)cc1	pPAFAH inh 51 | pPAFAH FP conf 43
